Test [1] is described as follows: (§1) Inhibition of AP1-mediated transcriptional activation in human Jurkat cells. The format is cell-based.
In test [2] the target is Glycogen synthase kinase-3 beta (Homo sapiens, UniProt P49841). The experiment in a line: Inhibition of GSK3-beta.
Test [3] in a line: (§2) Inhibition of NF-kappaB-mediated transcriptional activation in human A549 cells. The format is cell-based.
The subject of the next test is Jurkat. The test is described as §1. It is filed as cell-based.
The test system of a further test is THP-1. The experiment in a line: Inhibition of LPS-induced TNFalpha production in human THP1 cells. The format is functional, cell-based. The method in brief:
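THP-1 monocytes seeded at 1 × 10⁶ cells/mL in 1% FCS medium and left overnight. Compound pretreatment for 1 h, then LPS stimulation for 24 h. TNF-α in supernatants measured by sandwich ELISA. IC50 is the mean of n = 3 repeat experiments, SD given.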

The test system of test [4] is Mus musculus. The test is described as follows: Inhibition of LPS-induced TNFalpha release in BALB/c mouse at 50 mg/kg. It is filed as functional. The method in brief: (§3)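 Oral dosing of BALB/c mice 30 min before LPS challenge (0.1 mg/kg ip). Serum TNF-α determined 90 min after LPS. BIRB796 (p38 MAP kinase inhibitor) served as reference compound.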
Test [5] relates to Mus musculus. The experiment in a line: Inhibition of LPS-induced TNFalpha release in BALB/c mouse at 300 mg/kg relative to […]. It is filed as functional. The method in brief: as §3
For the next test, the system named is A549. The test is described as §2. It is filed as cell-based.

Structures are written as SMILES. Calls of active or inactive are those of the source. The calls are words filed in the database; no cut-off is given here.

Turning to `COc1cccc(Nc2nccc(C3=CNN4C=CC=CC34)n2)c1` (configuration not stated), the IC50 (as a rule, the concentration needed to halve the response being measured) came out at 1800 nM in test [1], 100 nM in test [2] and 1000 nM in test [3].

Turning to `C1=CC2C(c3ccnc(Nc4ccccc4)n3)=C(c3ccccc3)NN2C=C1` (configuration not stated), the IC50 in test [1] was 700 nM; in test [2], 60 nM; in test [3], 1700 nM.

Turning to `O=C(Nc1n[nH]c2nc(N3CCN(C(=O)c4ccc(F)cc4F)CC3)c(F)cc12)C1CC1`, the result (in the test on Jurkat; in test [2]) was inactive. This molecule also gave an IC50 in test [3] of 19300 nM.

In the case of `C1=CC2C(c3ccnc(Nc4ccccc4)n3)=CNN2C=C1` (configuration not stated), the IC50 is 900 nM in test [1], 150 nM in test [2], 140 nM in the test with THP-1 and 600 nM in test [3].

Regarding `COc1ccccc1N1CCN(c2nc3[nH]nc(NC(=O)C4CC4)c3cc2F)CC1`, the result (in the test with Jurkat; in test [2]; with THP-1) was inactive. The same molecule displayed an IC50 in test [3] of 10900 nM.

With `COCCn1cc(-c2ccnc(Nc3cccc(OC)c3)n2)c2ccccc21`, the outcome with Jurkat was inactive. The results for the IC50 in test [2] and in test [3] were 140 nM and 7800 nM, respectively.

Turning to `COc1cccc(Nc2nccc(C3=C(c4ccccc4)NN4C=CC=CC34)n2)c1` (configuration not stated), the values for the IC50 in test [1], in test [2] and in test [3] were 1600 nM, 30 nM and 1900 nM, respectively.

For the molecule `Cc1ccc(-n2nc(C(C)(C)C)cc2NC(=O)Nc2ccc(OCCN3CCOCC3)c3ccccc23)cc1` [DORAMAPIMOD], in the test with Mus musculus [4], 50 mg/kg produced 93% inhibition in vivo.

Take `Cc1ccc(Cl)cc1Nc1nccc(C2=CNN3C=CC=CC23)n1` (configuration not stated): the IC50 in test [1] was 4900 nM; in test [2] it was 10600 nM; in test [3], 4300 nM.

`COCCn1cc(-c2ccnc(Nc3ccccc3)n2)c2cccnc21`: the IC50 in test [1] amounted to 11400 nM; in test [2] it was 1050 nM; in test [3] it was 5600 nM.

`O=C(Nc1n[nH]c2nc(N3CCN(S(=O)(=O)c4ccccc4C(F)(F)F)CC3)c(F)cc12)C1CC1`: the result (in the test with Jurkat; in test [2]) was inactive. For the same molecule, the half-inhibitory concentration (IC50) in test [3] stood at 9400 nM.

On to `COCCn1cc(-c2ccnc(Nc3cccc(OC)c3)n2)c2cccnc21`, for which the inhibition in vivo (commonly the drop in the measured response relative to a control, in per cent) at 300 mg/kg with Mus musculus [5] is 89%. In the test on Jurkat, the outcome was inactive. The IC50 in test [2] stood at 2200 nM; in the test with THP-1 it was 990 nM; in test [3], 1400 nM.

For the molecule `COc1ccccc1C(=O)N1CCN(c2nc3[nH]nc(NC(=O)C4CC4)c3cc2F)CC1`, the result (in the test on Jurkat; in test [2]) was inactive. Also, in test [3], the IC50 was 13100 nM.

`COCCn1cc(-c2ccnc(Nc3ccccc3)n2)c2ccccc21`: the result in the test on Jurkat was inactive. Also, the IC50 in test [2] came to 320 nM; in test [3], 10400 nM.

`O=C(Nc1n[nH]c2nc(N3CCNCC3)c(F)cc12)C1CC1`: the result (with Jurkat; in test [2]; in the test with A549) was inactive.

Values taken from ChEMBL document CHEMBL1140799, “Novel heterocycle-substituted pyrimidines as inhibitors of NF-kappaB transcription regulation related to TNF-alpha cytokine release” (Bioorg Med Chem Lett, 2008).
